The source made the active and inactive calls.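 The calls were made as follows: active = current rise at least 3 SD above the untreated control mean in each of two repeat wells; inactive = the rest.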
target: Potassium voltage-gated channel subfamily KQT member 1 (Homo sapiens) (UniProt P51787); assay: KCNQ1 activators by electrophysiology – IonWorks patch clamp, KCNQ1-CHO cells, orthogonal assay for KCNQ1 potentiator project, confirmation (AID 493184); settings: automated patch clamp current, at 10 µM
How it was run: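 Assay system – CHO cells carrying KCNQ1 · Medium – pH 7.4 external bath · Probe or stimulus – depolarizing pulse to +40 mV from -90 mV · Compound dosing – one dose, 10 µM final · Measured by – automated perforated-patch electrophysiology · Measure – % potentiation of steady-state current relative to pre-compound · Repeats – two replicates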

Sequence of Potassium voltage-gated channel subfamily KQT member 1 (Homo sapiens) (P51787 whole entry, looked up): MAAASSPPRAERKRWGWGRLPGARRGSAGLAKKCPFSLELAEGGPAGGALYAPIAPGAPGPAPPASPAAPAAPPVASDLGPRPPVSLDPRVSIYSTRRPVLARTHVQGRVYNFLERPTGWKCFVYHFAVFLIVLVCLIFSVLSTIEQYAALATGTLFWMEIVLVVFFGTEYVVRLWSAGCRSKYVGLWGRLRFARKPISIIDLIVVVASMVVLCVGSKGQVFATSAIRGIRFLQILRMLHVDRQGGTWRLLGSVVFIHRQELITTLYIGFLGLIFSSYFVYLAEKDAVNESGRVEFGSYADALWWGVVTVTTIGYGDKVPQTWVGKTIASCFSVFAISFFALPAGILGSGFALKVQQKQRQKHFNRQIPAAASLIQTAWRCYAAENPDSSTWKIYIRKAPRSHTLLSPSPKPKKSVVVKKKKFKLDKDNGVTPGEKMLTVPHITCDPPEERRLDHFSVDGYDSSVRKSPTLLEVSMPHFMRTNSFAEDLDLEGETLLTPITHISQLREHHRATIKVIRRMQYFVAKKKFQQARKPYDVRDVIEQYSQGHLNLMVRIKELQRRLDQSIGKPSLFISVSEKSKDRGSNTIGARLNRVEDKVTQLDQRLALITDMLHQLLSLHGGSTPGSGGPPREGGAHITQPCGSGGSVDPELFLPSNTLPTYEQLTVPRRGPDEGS

outcome, inactive:
CCOC(=O)c1c(NC(=S)NCCc2ccccc2)sc2c1CC(C(C)C)OC2 (stereo not given)
CCOC(=O)c1c(NS(C)(=O)=O)sc2c1CCC(C)C2 (stereo not given)
Clc1ccc(-c2csc(N3CCc4ccccc4C3)n2)cc1
CC1CCCC(NC(=S)NC(=O)c2ccccc2Br)C1C (stereo not given)
CCOc1ccc(N2CC(C(=O)Nc3cc(Cl)ccc3-n3cncn3)CC2=O)cc1 (stereo not given)
COc1cccc2sc(Nc3nnc(-c4ccccc4Cl)o3)nc12
N=c1sccn1CC(=O)Nc1cc(Cl)ccc1Oc1ccccc1
CC(C)(C)c1cc(-c2csc(Nc3ccccc3)[n+]2Cc2ccc(C(=O)O)cc2)cc(C(C)(C)C)c1O
COC(=O)c1cccnc1NC(=S)NC1CCCCC1
CC(C)CCn1c(=S)[nH]c2ncccc2c1=O
O=[N+]([O-])c1cccc(-c2ccc3nnc(SCc4ccccn4)n3n2)c1
COC(=O)c1c(NS(=O)(=O)c2ccc3ccccc3c2)sc2c1CCCC2
Cc1noc(C)c1CSc1ncnc2sc(C)c(C)c12
COc1ccc(C(=O)Nc2ccnn2C2CCN(Cc3ccncc3)CC2)cc1
Cc1cc2ccccn2c1C(=S)NC(=O)c1ccccc1
S=c1nc[nH]c2c1cnn2-c1ccccc1
Cc1snnc1C(=O)NC(=S)Nc1ccccc1
CCOC(=O)C1CCN(C(=O)c2c(C)oc3c2C(=O)c2ccccc2C3=O)CC1
COc1ccc(OC)c(NC(=O)C(=O)NNC(=O)C23CC4CC(CC(C4)C2)C3)c1
COc1cccc(C=NCC(C)N=Cc2cccc(OC)c2O)c1O (stereo not given)
Cc1ccc(/C=C/C(=O)c2ccccc(=O)c2O)c(C)c1
COc1ccc(Nc2nc(-c3sc(C)nc3C)cs2)c(OC)c1
CN(C)CC(CCCCC(CN(C)C)C(=O)c1ccccc1)C(=O)c1ccccc1 (stereo not given)
O=C(CN(Cc1ccccc1Cl)C(=O)c1csnn1)NC1CCCC1
CCCCCC/C(C)=C1/SC(=S)NC1=O
CSc1ccc(NC(=O)CC(C)=O)cc1
S=c1[nH]c(-c2ccccc2)cs1
COc1ccc(C(=O)NC(=S)N2CCC(C)CC2)cc1Br
CN(C)c1ccc(-c2nn3c(-c4ccccc4Cl)nnc3s2)cc1
CNC(=S)Nc1sc2c(c1C(=O)OC)CCC2
COc1ccc(CCNC(=O)c2c(C)nc3ccccn23)cc1
CCOc1ccc(-c2noc(CCC(=O)NC3CCCC3)n2)cc1OC
Cc1ccc(C)c(NC(=S)NC(=O)c2cncc(Br)c2)c1
CN(C)CCNc1ncnc2c1sc1nc(N3CCCC3)c3c(c12)CC(C)(C)OC3
O=C(c1ccc(Cl)cc1)c1c[nH]c(C(=O)C(Cl)(Cl)Cl)c1
FC(F)(F)c1cnc2c(c1)[nH]c(=S)n2-c1ccc(Cl)cc1
Oc1ccc(N=Nc2ccc3c(c2)OCCO3)c2cccnc12
O=c1c2cccnc2n(-c2ccccc2)n1Cc1ccc(Cl)cc1
Oc1c(N=NC(=S)Nc2ccccc2F)c2ccccc2n1Cc1ccccc1Cl
Oc1c(Br)cc(Br)cc1C=Nc1ccc2c(c1)OCO2

— PubChem BioAssay
